Compound activity (PubChem BioAssay)
697 NFkB inh: inhibitors of the PMA/ionomycin-induced NF-kB reporter in 697 B cells; inhibition, % at 4 µM; 697 B-cell NF-kB luciferase reporter, 16 h; AID 435022; 330,000 compounds, 0.33% hits; in the data active = inhibition above about 35%
JMJD2C inh: human JMJD2C demethylase inhibition; Q9H3R0; GST-JMJD2C(1-420) H3K9me3 demethylation, DELFIA europium; inhibition, % at 2.35 µM; 330,000 compounds, 0.069% hits; AID 2099;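 active = more than half of a compound's replicate wells show inhibition beyond 50%, single wells judged on their own value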;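 note: signal counts dimethyl H3K9 product captured on neutravidin plate; 0% = median of DMSO wells and 100% = 0.3 times that DMSO median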
Target sequence (Q9H3R0 1-420 limits assumed): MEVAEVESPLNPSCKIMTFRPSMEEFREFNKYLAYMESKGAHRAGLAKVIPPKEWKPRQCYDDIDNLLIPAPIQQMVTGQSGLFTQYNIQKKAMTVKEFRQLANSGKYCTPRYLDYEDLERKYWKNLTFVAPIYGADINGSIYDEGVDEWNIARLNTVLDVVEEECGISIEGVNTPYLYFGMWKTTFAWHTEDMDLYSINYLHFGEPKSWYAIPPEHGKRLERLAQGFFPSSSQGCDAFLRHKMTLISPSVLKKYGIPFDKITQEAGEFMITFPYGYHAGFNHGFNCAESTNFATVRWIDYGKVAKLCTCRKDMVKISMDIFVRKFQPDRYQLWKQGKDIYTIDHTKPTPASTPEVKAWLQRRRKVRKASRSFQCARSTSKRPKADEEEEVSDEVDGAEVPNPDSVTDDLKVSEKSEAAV
Jurkat NFkB inh: lowers PMA/ionomycin-induced NF-kB signal in Jurkat cells; 330,000 compounds, 0.53% hits; AID 435003; PMA/ionomycin-induced NF-kB luciferase reporter, luminescence; inhibition, % at 4 µM; in the data active = inhibition above about 50%
GalR3 antagonist: blocks the human galanin receptor 3. O60755. HEK293 GalR3-CNG cAMP membrane potential fluorescence; galR3 body fused to GalR1 C-terminus. inhibition, % at 3 µM. 360,000 compounds, 0.44% hits;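 active = inhibition above the screen-wide average plus 3 SD, cut at about 13% in these data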;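 note: forskolin and galanin both at EC90 stimulate the cells; cAMP rise reported by CNG channel membrane potential dye signal; 0% = forskolin plus galanin with DMSO and 100% = forskolin alone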
Target sequence (O60755 1-299 limits assumed): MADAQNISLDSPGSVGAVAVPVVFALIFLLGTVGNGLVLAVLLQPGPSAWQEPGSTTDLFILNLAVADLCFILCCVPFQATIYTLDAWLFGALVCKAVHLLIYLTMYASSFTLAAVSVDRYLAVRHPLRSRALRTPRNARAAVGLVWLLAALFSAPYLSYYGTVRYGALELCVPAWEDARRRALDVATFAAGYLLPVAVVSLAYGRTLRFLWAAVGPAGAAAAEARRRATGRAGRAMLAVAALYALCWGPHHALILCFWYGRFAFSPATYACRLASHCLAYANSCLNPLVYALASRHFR
NR2E3 ag-1: activates human photoreceptor nuclear receptor NR2E3; inhibition of corepressor binding, % at 4.78 µM; 320,000 compounds, 0.12% hits; GST-NR2E3/biotin-RetCOR TR-FRET, 1536-well; AID 2300;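 active = percent inhibition above the cutoff of mean plus 3 SD of all tested compounds, set per screening campaign, cut at about 20% in these data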;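 note: 0% = DMSO wells and 100% = biotin wells as full block of FRET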
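Material – GST-tagged NR2E3 plus biotinylated RetCOR corepressor · Quantity – NR2E3 fusion 1.35 nM · Times – 5 h incubation at 4 °C · Medium – pH 7.5 Tris-based buffer · Technique – TR-FRET, Eu(K)-anti-GST donor, streptavidin-D2 acceptor, ex 340, em 617/671 nm · Benchmarks – high control biotin, low control 0.6% DMSO · Format – 1536-well plates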
NR2E3 ag-2: agonists of human NR2E3 nuclear receptor | CHO-S Gal4-NCOR/VP16-NR2E3 two-hybrid, luciferase | inhibition of corepressor binding, % at 3.98 µM | 360,000 compounds, 0.35% hits | AID 602229;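 active = inhibition above the mean of all tested compounds plus 3 SD, cut at about 70% in these data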;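 note: 0% = DMSO with NR2E3 transfected cells and 100% = cells lacking NR2E3 construct; higher means lower luciferase signal from less NR2E3 corepressor binding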
697 NFkB conf: inhibitors of the PMA/ionomycin-induced NF-kB reporter in 697 B cells, retest. shares compounds with 697 NFkB inh. 697 B-cell NF-kB luciferase, 16 h. inhibition, % at 4 µM. 2,000 compounds, 35% hits. AID 449746; in the data active = inhibition mostly above about 28%, no sharp cut-off; inactive = mostly below about 22%
NR2E3 ag conf: NR2E3 agonism confirmed in two-hybrid assay; CHO-S mammalian two-hybrid NR2E3-NCOR, luciferase luminescence; 2,300 compounds, 51% hits; inhibition, % at 3.98 µM; shares compounds with NR2E3 ag-2; AID 624378;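 active = average inhibition above a cutoff equal to the mean inhibition of all tested compounds plus one SD, cut at about 70% in these data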;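 note: 0% = DMSO in NR2E3 cells and 100% = DMSO in cells lacking NR2E3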
VP16 counter: counter-screen for NR2E3 agonists: GAL4-VP16 reporter inhibitors | shares compounds with NR2E3 ag-2 | CHO-S GAL4-VP16 luciferase reporter, luminescence | inhibition, % at 3.98 µM | 2,300 compounds, 29% hits;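 active = mean inhibition above a cutoff equal to the average over all tested compounds plus one standard deviation, cut at about 70% in these data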;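 note: luciferase from a UAS reporter driven by GAL4-VP16 transactivation; 0% = DMSO with VP16-transfected cells and 100% = DMSO with cells lacking VP16; higher means less reporter light so more repression of VP16 activity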
GalR3 conf: GalR3 (human) antagonism, confirmation; shares compounds with GalR3 antagonist; HEK293 GalR3 CNG cAMP biosensor, membrane potential fluorescence; galR3 fused to GalR1 carboxy tail; challenged with forskolin and galanin at EC90; inhibition, % at 3 µM; 1,600 compounds, 59% hits;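 active = inhibition above the primary screen's cutoff, the mean inhibition of all screened compounds plus 3 SD, cut at about 13% in these data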;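 note: 0% = forskolin plus galanin and 100% = forskolin alone with DMSO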
CNG parental: counter-screen for GalR3 antagonists: nonspecific agonists in parental HEK-CNG cells | shares compounds with GalR3 antagonist | HEK293-CNG parental cells, cAMP membrane potential fluorescence; normalised: DMSO wells 0%, forskolin wells 100% | activation, % at 3 µM | 1,600 compounds, 10% hits | AID 652268; in the data active = activation above about 1.3%
The depositor's hits bear a star; i = inactive; nt = no result shown. A selection: hits, their analogues and other compounds. The true share with any hit is near 1.5%.

SMILES | 697 NFkB inh | JMJD2C inh | Jurkat NFkB inh | GalR3 antagonist | NR2E3 ag-1 | NR2E3 ag-2 | 697 NFkB conf | NR2E3 ag conf | VP16 counter | others
Clc1ccc(Oc2ccccc2)c2ncccc12 | -6 | -23 | 12 | -11 | 3 | -11 | nt | nt | nt
CCCOC(=O)CSC1=C(C#N)C(c2ccccc2OCC)C(C#N)C(=O)N1 (configuration not stated) | 11 | 2 | 16 | -2 | 7 | 3 | nt | nt | nt
N#CCSc1n[nH]c2nc3c(c(=O)n12)C1(CCCC1)Cc1ccccc1-3 | 37* | 3 | 1 | nt | 3 | 2 | 4 | nt | nt | GalR3 conf=-4;CNG parental=0
CCO[C@@H]1OC(C(=O)NCc2ccccc2)=C[C@H](C2CC2)[C@H]1CCCO | 18 | 1 | 11 | nt | -3 | 19 | nt | nt | nt | GalR3 conf=9;CNG parental=0
CC(C)c1cc(C(=O)NC2CCCc3c2cnn3-c2ccccc2F)no1 (configuration not stated) | -438 | 0 | -20 | 0 | 0 | 60 | i | 47 | 52
O=C(CCCN1C(=O)S/C(=C\C=C\c2ccccc2)C1=O)Nc1ccc(O)cc1 | 40* | 3 | -32 | -2 | 0 | 49 | 32* | 0 | 58
Cc1ccc(S(=O)(=O)Nc2cnc3ccccc3c2)cc1 | -13 | -13 | -5 | -6 | 1 | 49 | nt | 44 | 41
CC(C)N(C)c1ncnc2c1ncn2[C@H]1CN(Cc2ccc(-c3ccccc3)cc2)C[C@@H](CO)O1 | nt | nt | nt | -2 | nt | 55 | nt | 31 | 26
CC1=C(CC(=O)c2ccccc2)C(=O)c2ccccc2C1=O | -131 | 15 | -75 | -6 | -2 | 55 | nt | -91 | -31
COC(=O)c1c(-c2ccc(N(C)C)cc2)sc2ccc(OC)cc12 | 53* | 21 | -6 | 2 | nt | 28 | 62* | nt | nt
Clc1ccc2c(NCc3ccccc3)ccnc2c1 | -12 | 11 | 20 | -9 | 3 | 69 | nt | 44 | 61
Cc1ccc(/C=C2\SC(=S)N(CCCC(=O)Nc3ccc(O)cc3)C2=O)cc1 | 92* | -1 | -1 | -2 | 2 | 78* | 90* | -3 | 63
O=C(NCc1ccc2c(c1)OCO2)OCc1ccccc1 | nt | nt | nt | 9 | nt | nt | nt | nt | nt
O=C1NC[C@H](c2ccccc2)OC(=O)[C@@H](Cc2ccc(F)cc2)C/C=C\C[C@H]1CC(=O)N(CCO)Cc1ccccc1 | 40* | -1 | 31 | -9 | nt | 52 | 24* | 31 | 28
Cc1cccc(C)c1OCc1cc(C(=O)N(Cc2c(C)nn(C)c2C)C2CC2)no1 | -58 | -1 | 20 | -10 | -3 | 62 | nt | 61 | 58
Cc1ccc(-c2nc3cc(Cl)ccc3o2)cc1 | -198 | -2 | -135 | 1 | 0 | -57 | nt | nt | nt
COc1ccc(Cl)cc1NC(=S)NNC(=O)C1(C)CC1(Cl)Cl (configuration not stated) | 11 | 14 | 7 | -5 | 1 | 49 | nt | -15 | -8
O=C(CN1C(=O)NC2(CCCC2)C1=O)NNC(=O)c1ccccc1F | 2 | 9 | -12 | -4 | 4 | -3 | nt | nt | nt
O=c1cc(N2CCN(c3cccc(Cl)c3)CC2)[nH]c(=O)n1C1CCCCC1 | 43* | 7 | 47 | -2 | 0 | 57 | 29 | 93* | 28
COc1cccc(/C=N\NC(=O)c2sc(N)nc2C)c1OC | 39* | 5 | 2 | -2 | 1 | -22 | 8 | nt | nt
O=C(CCCN1C(=O)/C(=C/c2ccc3c(c2)OCO3)SC1=S)Nc1ccc(C(=O)O)cc1 | 78* | 3 | 20 | 1 | 2 | 51 | 78* | 34 | 64
Cc1ccc(S(=O)(=O)CC2CSc3nc4ccccc4n32)cc1 (configuration not stated) | 62* | 0 | 35 | -11 | -1 | 74* | 75* | 93* | 70
COc1ccc(NS(=O)(=O)c2ccc(-c3coc(C)n3)cc2)cc1OC | 41* | -8 | 36 | 85* | 2 | 108* | 59* | 99* | 87* | GalR3 conf=100*;CNG parental=0
Cc1cc(C)c(CN2CCN(C(=O)Cn3cnc4c(NCc5ccccc5)ncnc43)CC2)c(C)c1 | 74* | nt | nt | 105* | nt | 83* | 82* | 88* | 70 | GalR3 conf=106*;CNG parental=-1
CCN(CC)C(=O)c1ncn2c1C(=O)N[C@H](C)C2 | nt | nt | nt | -4 | nt | nt | nt | nt | nt
SMILES | 697 NFkB inh | JMJD2C inh | Jurkat NFkB inh | GalR3 antagonist | NR2E3 ag-1 | NR2E3 ag-2 | 697 NFkB conf | NR2E3 ag conf | VP16 counter | others
COc1cc(OC)c2c(-c3cccc(-c4ccc(N(C)C)cc4)c3)cc(=O)oc2c1 | -303 | nt | nt | -2 | nt | 26 | -105 | nt | nt
COc1ccc(-c2nn(C)c(=O)c3ccccc23)cc1NS(C)(=O)=O | 38* | -6 | -9 | -4 | 1 | -6 | 32* | nt | nt
COc1ccc(Cl)cc1NC(=O)Nc1ccccc1SC | 24 | 5 | -2 | nt | 5 | -6 | nt | nt | nt | GalR3 conf=11;CNG parental=0
COc1ccc(/C=C2\SC(=S)N(CCCC(=O)Nc3cccc(C(=O)O)c3)C2=O)cc1OC | 8 | 3 | 4 | -3 | -1 | 2 | nt | nt | nt
Cc1[nH]c(=O)[nH]c(=O)c1/C=N/NC(=O)[C@H](C)NC(=O)OC(C)(C)C | 24 | 30 | 8 | nt | 1 | -26 | nt | nt | nt | GalR3 conf=1;CNG parental=0
O=C(CCCN1C(=O)/C(=C/c2ccccc2Cl)SC1=S)NNC(=O)c1ccncc1 | 48* | 8 | 17 | -5 | 4 | 56 | 56* | -45 | 54
Cc1sc2ncnc(NCC(c3ccccc3)N(C)C)c2c1C (configuration not stated) | 0 | 5 | 7 | -7 | 4 | 1 | nt | nt | nt
CCN(CC)c1ccc(C(=C2C=CC(=[N+](CC)CC)C=C2)c2ccccc2)cc1 | nt | nt | nt | 33* | nt | 101* | nt | 99* | 98* | GalR3 conf=64*;CNG parental=1.4*
C(=NN1CCCCCC1)c1cccc2ccccc12 | nt | nt | nt | -7 | nt | 6 | nt | nt | nt
O=C(NNC(=O)c1ccccc1O)c1ccc(Cl)c(S(=O)(=O)N2CCc3ccccc32)c1 | 85* | 10 | -10 | 29* | 0 | -24 | 97* | nt | nt | GalR3 conf=60*;CNG parental=-2
